The test system of assay [1] is Rattus norvegicus. As to the kind of experiment: Postcoital antifertility activity in rat assessed as viable/resorbing fetuses at 1 ug, sc qd for 11 days. The format is functional, organism-based. Put shortly: (§1)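 Female rats, 4–5 per group, given 11 daily oral or subcutaneous doses starting at the first evidence of breeding. They were killed on day 12 and checked for viable or resorbing fetuses. Results are given as animals pregnant out of animals treated.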

Assay [2] concerns Rattus norvegicus. Briefly: Postcoital antifertility activity in rat assessed as viable/resorbing fetuses at 1 ug, po qd for 11 days. The format is functional, organism-based. In outline:
as §1

The test system of assay [3] is Mus musculus. Briefly: Antiestrogenic activity in immature Cox mouse assessed as reduction of uterine wet weight at 3 ug, sc qd for 3 days. The format is functional.
For assay [4], the system named is Mus musculus. Briefly: Antiestrogenic activity in immature Cox mouse assessed as reduction of uterine wet weight at 1 ug, sc qd for 3 days in presence of 0.3 ug of estrone. The format is functional. In outline: (§2)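 Immature mice, ten per group, given the agent daily for 3 days by subcutaneous injection or by mouth. The agent went with estrone given subcutaneously (0.3 µg total dose in the table). Subcutaneous doses were in 0.1 mL corn oil, and doses are stated as total dose. Uterine wet weight was taken on day 4 and compared with estrone alone. Reported as mean difference in mg (SE) and % inhibition.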

The test system of assay [5] is Rattus norvegicus. Briefly: Uterotropic activity in ovariectomized rat assessed as increase of uterine weight at 1 ug, po qd for 7 days. The format is functional, Uterus. To be noted: in the assay text read “1 mg” for “1 ug”. In outline: (§3)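 Ovariectomized adult rats, five per group, treated daily for 7 days, orally or subcutaneously, with the agent in 0.1 mL corn oil. The value is the mean uterine weight in mg of the treated group minus that of the control group (eight animals). Significance was tested by Student's t test (p < 0.05).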

The subject of assay [6] is Rattus norvegicus. As to the kind of experiment: Uterotropic activity in ovariectomized rat assessed as increase of uterine weight at 1 ug, sc qd for 7 days. The format is functional, Uterus. To be noted: in the assay text read “1 mg” for “1 ug”. Put shortly: as §3
In assay [7] the test system is Mus musculus. As to the kind of experiment: Antiestrogenic activity in immature Cox mouse assessed as reduction of uterine wet weight at 300 ug, sc qd for 3 days in presence of 0.3 ug of estrone. The format is functional. Put shortly: as §2
For assay [8], the system named is Rattus norvegicus. As to the kind of experiment: Postcoital antifertility activity in rat assessed as viable/resorbing fetuses at 0.5 ug, po qd for 11 days. The format is functional, organism-based. In outline:
as §1

The test system of assay [9] is Mus musculus. As to the kind of experiment: Antiestrogenic activity in immature Cox mouse assessed as reduction of uterine wet weight at 3 ug, sc qd for 3 days in presence of 0.3 ug of estrone. The format is functional. Put shortly: as §2
Assay [10] relates to Rattus norvegicus. Briefly: Antiuterotropic activity in ovariectomized rat assessed as reduction of uterine weight at 5 ug, po qd for 7 days in presence of 17beta-estradiol (reference value: 268.7 +/- 10.3 mg). The format is functional.
Assay [11] has as its system Rattus norvegicus. As to the kind of experiment: Uterotropic activity in ovariectomized rat assessed as increase of uterine weight at 0.5 ug, po qd for 7 days. The format is functional, Uterus. To be noted: in the assay text read “0.5 mg” for “0.5 ug”. In outline:
as §3

Assay [12] relates to Mus musculus. As to the kind of experiment: Antiestrogenic activity in immature Cox mouse assessed as reduction of uterine wet weight at 100 ug, sc qd for 3 days in presence of 0.3 ug of estrone. The format is functional. In outline: as §2
Assay [13] relates to Mus musculus. As to the kind of experiment: Antiestrogenic activity in immature Cox mouse assessed as reduction of uterine wet weight at 30 ug, sc qd for 3 days in presence of 0.3 ug of estrone. The format is functional. Put shortly:
as §2

Assay [14] relates to Mus musculus. Briefly: Antiestrogenic activity in immature Cox mouse assessed as reduction of uterine wet weight at 100 ug, sc qd for 3 days. The format is functional.
In assay [15] the test system is Mus musculus. As to the kind of experiment: Antiestrogenic activity in immature Cox mouse assessed as reduction of uterine wet weight at 300 ug, po qd for 3 days in presence of 0.3 ug of estrone. The format is functional. In outline: as §2
The subject of assay [16] is Rattus norvegicus. Briefly: Postcoital antifertility activity in rat assessed as viable/resorbing fetuses at 5 ug, po qd for 11 days. The format is functional, organism-based. Put shortly:
as §1

Assay [17] deals with Mus musculus. Briefly: Antiestrogenic activity in immature Cox mouse assessed as reduction of uterine wet weight at 1 ug, sc qd for 3 days. The format is functional.
Assay [18] has as its system Mus musculus. As to the kind of experiment: Antiestrogenic activity in immature Cox mouse assessed as reduction of uterine wet weight at 10 ug, sc qd for 3 days in presence of 0.3 ug of estrone. The format is functional. Put shortly:
as §2

For assay [19], the system named is Rattus norvegicus. Briefly: Antiuterotropic activity in ovariectomized rat assessed as reduction of uterine weight at 3 ug, po qd for 7 days in presence of 17beta-estradiol (reference value: 268.7 +/- 10.3 mg). The format is functional.
Assay [20] relates to Mus musculus. Briefly: Antiestrogenic activity in immature Cox mouse assessed as reduction of uterine wet weight at 30 ug, po qd for 3 days in presence of 0.3 ug of estrone. The format is functional. In outline: as §2
Assay [21] concerns Rattus norvegicus. Briefly: Postcoital antifertility activity in rat assessed as viable/resorbing fetuses at 0.5 ug, sc qd for 11 days. The format is functional, organism-based. In outline:
as §1

For assay [22], the system named is Rattus norvegicus. Briefly: Uterotropic activity in ovariectomized rat assessed as increase of uterine weight at 0.1 ug, po qd for 7 days. To be noted: in the assay text read “0.1 mg” for “0.1 ug”. The format is functional, Uterus. In outline: as §3
For assay [23], the system named is Mus musculus. Briefly: Antiestrogenic activity in immature Cox mouse assessed as reduction of uterine wet weight at 300 ug, sc qd for 3 days. The format is functional.
For assay [24], the system named is Mus musculus. As to the kind of experiment: Antiestrogenic activity in immature Cox mouse assessed as reduction of uterine wet weight at 10 ug, sc qd for 3 days. The format is functional.
Assay [25] relates to Mus musculus. Briefly: Antiestrogenic activity in immature Cox mouse assessed as reduction of uterine wet weight at 30 ug, sc qd for 3 days. The format is functional.
Assay [26] deals with Rattus norvegicus. As to the kind of experiment: Postcoital antifertility activity in rat assessed as viable/resorbing fetuses at 5 ug, sc qd for 11 days. The format is functional, organism-based. In outline:
as §1

Assay [27] has as its system Rattus norvegicus. As to the kind of experiment: Antiuterotropic activity in ovariectomized rat assessed as reduction of uterine weight at 10 ug, po qd for 7 days in presence of 17beta-estradiol (reference value: 268.7 +/- 10.3 mg). The format is functional.
Assay [28] relates to Mus musculus. Briefly: Antiestrogenic activity in immature Cox mouse assessed as reduction of uterine wet weight at 100 ug, po qd for 3 days in presence of 0.3 ug of estrone. The format is functional. Put shortly: as §2

SMILES strings stand for the structures. Activity calls are given as the source filed them. The calls are words filed in the database; no cut-off is given here.

Take `COc1ccc(C(=O)C2=C(c3ccc(OC)cc3)CCc3ccccc32)cc1`: the outcome in the assay on Rattus norvegicus [1] (in the assay text read “at 1 mg” for “at 1 ug”) and with Rattus norvegicus [2] was inactive.
Take `COc1ccc(C(=O)C2C(c3ccc(OC)cc3)=CCc3ccccc32)cc1` (configuration not stated): the outcome with Rattus norvegicus [1] and in the assay on Rattus norvegicus [2] was inactive.
As for `COc1ccc(C2=C(C(=O)c3ccc(OCCN4CCCC4)cc3)c3ccccc3CC2)cc1.CS(=O)(=O)O` [TRIOXIFENE MESYLATE], the result with Rattus norvegicus [1], with Rattus norvegicus [2], in the assay on Rattus norvegicus [16] and in the assay with Rattus norvegicus [26] was Active. Also, the Activity was 28.8 mg in the assay with Mus musculus [3]; 58.7 mg in the assay on Rattus norvegicus [5]; 66.8 mg with Rattus norvegicus [6]; 222.3 mg in the assay on Rattus norvegicus [10]; 54.9 mg in the assay on Rattus norvegicus [11]; 24.2 mg in the assay with Mus musculus [14]. Moreover, the Activity in the assay with Mus musculus [17] was determined as 8.6 mg; with Rattus norvegicus [19], 231.7 mg; in the assay on Rattus norvegicus [22] it was 35 mg; in the assay with Mus musculus [23] it was 19.1 mg; in the assay with Mus musculus [24] it was 34 mg; with Mus musculus [25], 21.2 mg. For the same compound, in the assay with Rattus norvegicus [27], the Activity is 200.9 mg. Further, the “inhibition (INH)” value came out at 0% in the assay with Mus musculus [4]; 44.1% in the assay with Mus musculus [7]; 12.7% in the assay with Mus musculus [9]; 53.5% with Mus musculus [12]; 25.9% with Mus musculus [13]; 52.3% with Mus musculus [15]. Besides, the figures for the “inhibition (INH)” value in the assay on Mus musculus [18], with Mus musculus [20] and with Mus musculus [28] were 22.8%, 31.1% and 49.2%, respectively. The outcome in the assay on Rattus norvegicus [8] and with Rattus norvegicus [21] was inactive.

The values above are taken from ChEMBL document CHEMBL3243977, “Synthesis and antiestrogenic activity of [3,4-dihydro-2-(4-methoxyphenyl)-1-naphthalenyl][4-[2-(1-pyrrolidinyl)ethoxy]-phenyl]methanone, methanesulfonic acid salt” (J Med Chem, 1979).
